Where a SMILES comes first, the peptide text is derived from it.

Experiment [1] concerns the target T1, C5a anaphylatoxin chemotactic receptor 1 (Homo sapiens, UniProt P21730).
T1 sequence (P21730 whole entry): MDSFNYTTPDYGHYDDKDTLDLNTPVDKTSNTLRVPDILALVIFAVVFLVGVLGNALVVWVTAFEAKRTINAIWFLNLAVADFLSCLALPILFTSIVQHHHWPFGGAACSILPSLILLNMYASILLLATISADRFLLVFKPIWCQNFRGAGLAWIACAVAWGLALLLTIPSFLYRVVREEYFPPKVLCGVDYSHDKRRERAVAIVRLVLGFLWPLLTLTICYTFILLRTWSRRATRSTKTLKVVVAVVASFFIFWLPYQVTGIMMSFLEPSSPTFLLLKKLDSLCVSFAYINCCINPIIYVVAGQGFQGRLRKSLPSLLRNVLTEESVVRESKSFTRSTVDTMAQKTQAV
The experiment in a line: Inhibition of [125I]C5a binding to C5a anaphylatoxin chemotactic receptor in PMNL intact cells; inactive. Format: cell-based. Put shortly: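 Intact human PMNL isolated from peripheral blood by one-step density centrifugation. Cells incubated 20 min at 23 °C with [125I]C5a (1 × 10⁻⁹ M), test peptide and protease inhibitors. Cells separated from free ligand by centrifugation through silicone oil at 10000g; pellet γ counts read.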

The target of experiment [2] is T1, C5a anaphylatoxin chemotactic receptor 1. The experiment in a line: Compound was tested for the inhibition of [125I]C5a binding to C5a anaphylatoxin chemotactic receptor in PMNL membranes; inactive. In kind it is cell membranes.
The target is the same in experiment [3]. The experiment in a line: Inhibition of [125I]C5a binding to C5a anaphylatoxin chemotactic receptor in PMNL membranes. Format: cell membranes.
The target is the same in experiment [4]. The experiment in a line: Compound was tested for the inhibition of [125I]C5a binding to C5a anaphylatoxin chemotactic receptor binding to PMNL membranes.
Experiment [5] addresses T2, C5a anaphylatoxin chemotactic receptor 1 (Homo sapiens) (UniProt P21730).
T2 sequence (whole entry): T1 sequence (P21730 whole entry)
As to the kind of experiment: Compound was tested for the inhibition of [125I]C5a binding to C5a anaphylatoxin chemotactic receptor in PMNL membranes. In kind it is cell membranes. The note with it: concentration not given here.

Experiment [6] has as its target T1, C5a anaphylatoxin chemotactic receptor 1. As to the kind of experiment: Inhibition of [125I]-C5a anaphylatoxin chemotactic receptor binding to PMNL membranes.
Experiment [7] deals with T2, C5a anaphylatoxin chemotactic receptor 1 (Homo sapiens). The experiment in a line: Compound was tested for the inhibition of [125I]C5a anaphylatoxin chemotactic receptor binding to PMNL intact cells at a concentration of 0.1-1 mM. In kind it is cell-based.
For experiment [8], the target named is T1, C5a anaphylatoxin chemotactic receptor 1. The experiment in a line: Compound was tested for the inhibition of [125I]C5a anaphylatoxin chemotactic receptor binding to PMNL membranes at a concentration of 0.1-1 mM.

Take `CSCC[C@H](NC(=O)[C@H](CC(=O)O)NC(C)=O)C(=O)N[C@@H](CCC(N)=O)C(=O)N[C@@H](CC(C)C)C(=O)NCC(=O)N[C@@H](CCCN=C(N)N)C(=O)O` (Ac-DMQLGR-OH): the Ki result in experiment [1] and in experiment [2] was “Not Active” in each case.

`CSCC[C@H](NC(=O)[C@H](CC(=O)O)NC(=O)[C@H](CCCCN)NC(=O)[C@H](Cc1cnc[nH]1)NC(C)=O)C(=O)N[C@@H](CCC(N)=O)C(=O)N[C@@H](CC(C)C)C(=O)NCC(=O)N[C@@H](CCCNC(=N)N)C(=O)O` (Ac-HKDMQLGR-OH) gave an inhibitory constant (Ki) in experiment [3] of 150 µM.

For the compound `CC[C@H](C)[C@H](NC(C)=O)C(=O)N[C@@H](CO)C(=O)N[C@@H](Cc1c[nH]cn1)C(=O)N[C@@H](CCCCN)C(=O)N[C@@H](CC(=O)O)C(=O)N[C@@H](CCSC)C(=O)N[C@@H](CCC(N)=O)C(=O)N[C@@H](CC(C)C)C(=O)N[C@@H](CCCN=C(N)N)C(=O)NCC(=O)N[C@@H](CCCN=C(N)N)C(=O)O` (Ac-ISHKDMQLRGR-OH), the Ki in experiment [4] is 100 µM; in experiment [1] it was “Not Active”.

Regarding `CSCC[C@H](NC(=O)[C@H](CC(=O)O)NC(=O)[C@H](CCCCN)NC(C)=O)C(=O)N[C@@H](CCC(N)=O)C(=O)N[C@@H](CC(C)C)C(=O)NCC(=O)N[C@@H](CCCN=C(N)N)C(=O)O` (Ac-KDMQLGR-OH), the Ki result in experiment [1] was “Not Active”. Also, in experiment [5], the inhibition came to 30%.

As to `CC[C@H](C)[C@H](NC(=O)[C@H](CCSC)NC(C)=O)C(=O)N[C@@H](CCCCN)C(=O)N[C@@H](C)C(=O)N[C@@H](Cc1ccccc1)C(=O)N[C@H](C(=O)N[C@@H](CCC(=O)O)C(=O)N[C@@H](CCSC)C(=O)N[C@@H](CCSC)C(=O)N[C@H](C(=O)N[C@H](C(=O)N[C@@H](C)C(=O)N[C@@H](CO)C(=O)N[C@@H](CCC(N)=O)C(=O)N[C@@H](CC(C)C)C(=O)N[C@@H](CCCN=C(N)N)C(=O)N[C@@H](C)C(=O)N[C@@H](CC(N)=O)C(=O)N[C@H](C(=O)N[C@@H](CO)C(=O)N[C@@H](Cc1c[nH]cn1)C(=O)N[C@@H](CCCCN)C(=O)N[C@@H](CC(=O)O)C(=O)N[C@@H](CCSC)C(=O)N[C@@H](CCC(N)=O)C(=O)N[C@@H](CC(C)C)C(=O)NCC(=O)N[C@@H](CCCN=C(N)N)C(=O)O)[C@@H](C)CC)C(C)C)C(C)C)[C@@H](C)O` (Ac-MIKAFTEMMVVASQLRANISHKDMQLGR-OH), the affinity in experiment [6] corresponds to a Ki of 100 µM. In addition, the inhibition in experiment [7] is greater than 20%.

`CC[C@H](C)[C@H](NC(=O)[C@H](CC(N)=O)NC(=O)[C@H](C)NC(=O)[C@H](CCCNC(=N)N)NC(=O)[C@H](CC(C)C)NC(=O)[C@H](CCC(N)=O)NC(=O)[C@H](CO)NC(=O)[C@H](C)NC(=O)[C@@H](NC(=O)[C@@H](NC(=O)[C@H](CCSC)NC(C)=O)C(C)C)C(C)C)C(=O)N[C@@H](CO)C(=O)N[C@@H](Cc1cnc[nH]1)C(=O)N[C@@H](CCCCN)C(=O)N[C@@H](CC(=O)O)C(=O)N[C@@H](CCSC)C(=O)N[C@@H](CCC(N)=O)C(=O)N[C@@H](CC(C)C)C(=O)NCC(=O)N[C@@H](CCCNC(=N)N)C(=O)O` (Ac-MVVASQLRANISHKDMQLGR-OH): the Ki in experiment [6] came to 50 µM. That is a double-digit micromolar value.

Take `CC[C@H](C)[C@H](NC(=O)[C@H](CC(N)=O)NC(=O)[C@H](C)NC(=O)[C@H](CCCNC(=N)N)NC(=O)[C@H](CC(C)C)NC(=O)[C@H](CCC(N)=O)NC(=O)[C@H](CO)NC(=O)[C@H](C)NC(=O)[C@@H](NC(=O)[C@@H](NC(=O)[C@H](CCSC)NC(=O)[C@H](CCSC)NC(=O)[C@H](CCC(=O)O)NC(=O)[C@@H](NC(=O)[C@@H](N)Cc1ccccc1)[C@@H](C)O)C(C)C)C(C)C)C(=O)N[C@@H](CO)C(=O)N[C@@H](Cc1cnc[nH]1)C(=O)N[C@@H](CCCCN)C(=O)N[C@@H](CC(=O)O)C(=O)N[C@@H](CCSC)C(=O)N[C@@H](CCC(N)=O)C(=O)N[C@@H](CC(C)C)C(=O)NCC(=O)N[C@@H](CCCNC(=N)N)C(=O)O` (H-FTEMMVVASQLRANISHKDMQLGR-OH): in experiment [6], the Ki was 100 µM.

In experiment [7], `CC[C@H](C)[C@H](NC(=O)[C@H](CC(N)=O)NC(=O)[C@H](C)NC(=O)[C@H](CCCN=C(N)N)NC(=O)[C@H](CC(C)C)NC(=O)[C@H](CCC(N)=O)NC(=O)[C@H](CO)NC(=O)[C@H](C)NC(=O)[C@@H](NC(=O)[C@@H](NC(=O)[C@H](CCSC)NC(=O)[C@H](CCSC)NC(=O)[C@H](CCC(=O)O)NC(=O)[C@@H](NC(=O)[C@@H](N)Cc1ccccc1)[C@@H](C)O)C(C)C)C(C)C)C(=O)N[C@@H](CO)C(=O)N[C@@H](Cc1c[nH]cn1)C(=O)N[C@@H](CCCCN)C(=O)N[C@@H](CC(=O)O)C(=O)N[C@@H](CCSC)C(=O)N[C@@H](CCC(N)=O)C(=O)N[C@@H](CC(C)C)C(=O)NCC(=O)N[C@@H](CCCN=C(N)N)C(=O)O` (H-FTEMMVVASQLRANISHKDMQLGR-OH) displayed an inhibition greater than 20%.

On to `CSCC[C@H](NC(=O)[C@H](CC(=O)O)NC(=O)[C@H](CCCCN)NC(=O)[C@@H](N)Cc1c[nH]cn1)C(=O)N[C@@H](CCC(N)=O)C(=O)N[C@@H](CC(C)C)C(=O)NCC(=O)N[C@@H](CCCN=C(N)N)C(=O)O` (H-HKDMQLGR-OH), for which the Ki result in experiment [1] was “Not Active”; in experiment [3], 300 µM.

In experiment [8], `CC[C@H](C)[C@H](NC(=O)[C@H](CC(N)=O)NC(=O)[C@H](C)NC(=O)[C@H](CCCNC(=N)N)NC(=O)[C@H](CC(C)C)NC(=O)[C@H](CCC(N)=O)NC(=O)[C@@H](N)CO)C(=O)N[C@@H](CO)C(=O)N[C@@H](Cc1cnc[nH]1)C(=O)N[C@@H](CCCCN)C(=O)N[C@@H](CC(=O)O)C(=O)N[C@@H](CCSC)C(=O)N[C@@H](CCC(N)=O)C(=O)N[C@@H](CC(C)C)C(=O)NCC(=O)N[C@@H](CCCNC(=N)N)C(=O)O` (H-SQLRANISHKDMQLGR-OH) gave an inhibition constant (Ki) of 300 µM.

On to `CC[C@H](C)[C@H](N)C(=O)N[C@@H](CO)C(=O)N[C@@H](Cc1cnc[nH]1)C(=O)N[C@@H](CCCCN)C(=O)N[C@@H](CC(=O)O)C(=O)N[C@@H](CCSC)C(=O)N[C@@H](CCC(N)=O)C(=O)N[C@@H](CC(C)C)C(=O)NCC(=O)N[C@@H](CCCNC(=N)N)C(=O)O` [ISHKDMQLGR] (H-ISHKDMQLGR-OH), for which the Ki in experiment [3] came out at 300 µM.

The record behind these values is ChEMBL document CHEMBL1125281, “Identification and synthesis of a receptor binding site of human anaphylatoxin C5a” (J Med Chem, 1991).
